Several values for one entry are separate records, joined by “and”; a condition that tells them apart may be missing. Identical values can stand only once.
What was measured:
[1] = biological target: T1, hERG channel (Homo sapiens, UniProt Q12809); details: for Maximum inhibition of hERG currents: 1.9 μM, mean ± SEM, n = 3; for Rel. Pot., patch clamp: relative potency compared to AZA1
[2] = biological target: Y652A hERG1 channels (Homo sapiens, UniProt Q12809, Y652A); test: Two-electrode voltage clamp of Y652A hERG1 channels in Xenopus oocytes; type: cell-based; details: 10 μM
[3] = biological target: T1, hERG channel; details: for Thallium flux via hERG relative to vehicle controls (reduced to): 30 μM, mean ± SEM, n = 3; for Rel. Pot., thallium flux: relative potency compared to AZA1
[4] = biological target: WT hERG1 channels (Homo sapiens, UniProt Q12809); test: Two-electrode voltage clamp of WT hERG1 channels in Xenopus oocytes; type: cell-based
[5] = biological target: T2, hEAG1 channels (Homo sapiens, UniProt O95259); test: Two-electrode voltage clamp of hEAG1 channels in Xenopus oocytes; type: cell-based; details: 10 μM, n = 4
T2 sequence (O95259 1-962 isoform O95259-2): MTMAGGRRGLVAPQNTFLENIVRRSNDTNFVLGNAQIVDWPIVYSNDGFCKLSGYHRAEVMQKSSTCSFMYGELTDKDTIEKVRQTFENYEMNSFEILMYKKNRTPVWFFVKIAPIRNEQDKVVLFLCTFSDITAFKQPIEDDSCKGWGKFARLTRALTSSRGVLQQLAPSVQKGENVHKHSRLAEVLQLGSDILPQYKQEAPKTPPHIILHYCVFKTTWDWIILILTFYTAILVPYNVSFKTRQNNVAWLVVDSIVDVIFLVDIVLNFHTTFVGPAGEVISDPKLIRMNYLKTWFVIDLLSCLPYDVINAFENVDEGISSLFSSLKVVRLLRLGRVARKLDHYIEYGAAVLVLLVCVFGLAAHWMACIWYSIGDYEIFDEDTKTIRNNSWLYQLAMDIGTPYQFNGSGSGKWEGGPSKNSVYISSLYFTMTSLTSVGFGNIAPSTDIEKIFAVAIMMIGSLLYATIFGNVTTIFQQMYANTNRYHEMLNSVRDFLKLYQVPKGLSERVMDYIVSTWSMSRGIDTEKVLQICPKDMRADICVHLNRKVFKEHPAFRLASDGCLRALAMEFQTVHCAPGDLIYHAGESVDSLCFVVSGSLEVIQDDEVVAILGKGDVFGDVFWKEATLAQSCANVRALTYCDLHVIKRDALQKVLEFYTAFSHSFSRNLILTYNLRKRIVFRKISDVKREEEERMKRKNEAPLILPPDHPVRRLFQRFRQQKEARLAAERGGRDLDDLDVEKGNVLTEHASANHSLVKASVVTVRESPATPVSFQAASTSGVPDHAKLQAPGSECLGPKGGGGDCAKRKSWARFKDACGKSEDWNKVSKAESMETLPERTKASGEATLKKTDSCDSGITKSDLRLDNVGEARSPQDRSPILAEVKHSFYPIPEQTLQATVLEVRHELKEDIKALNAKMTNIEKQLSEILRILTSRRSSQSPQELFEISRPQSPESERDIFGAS
Method in brief: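 Stage IV–V Xenopus oocytes were injected with ~0.2 ng WT or mutant hEAG1 cRNA, held 2–3 days at 18 °C in Barth's saline, and recorded by two-electrode clamp at 22–24 °C. Holding was −80 mV, with 2-s steps from −70 to +40 mV. G = end-of-pulse current/(Vt − Erev), divided by a Boltzmann-extrapolated control Imax, then Boltzmann-fitted for V0.5 and k.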

[6] = biological target: F656T hERG1 channels (Homo sapiens, UniProt Q12809, F656T); test: Two-electrode voltage clamp of F656T hERG1 channels in Xenopus oocytes; type: cell-based; details: 10 μM
[7] = biological target: T1, hERG channel; details: for hERG binding of [3H]dofetilide relative to vehicle controls (reduced to): 10 μM; for Rel. Pot., channel binding: relative potency compared to AZA1
[8] = system: Jurkat T lymphocyte cells; details: fold more potent than AZA1; cited from earlier work
[9] = 10 μM, during 37.8 s pulse to 0 mV

## C=C(C[C@@]12C[C@@H](C)C[C@H](O1)[C@H]1O[C@]3(C[C@H]1O2)NC[C@H](C)C[C@@H]3C)[C@H]1O[C@@](O)([C@@H](O)[C@@H]2C[C@H]3O[C@@]4(CC[C@]5(CC=C[C@@H](/C=C/CCC(=O)O)O5)O4)[C@H](C)C[C@H]3O2)[C@H](C)C[C@@H]1C [AZA1, azaspiracid]
[1]
  Maximum inhibition of hERG currents: 79.5 ± 1.8%
  Rel. Pot., patch clamp: 1.0
[2]
  Shift of V0.5 for activation: -5 mV
[2]; control 6.4 ± 0.3, n = 5
  Slope factor k of G-Vt relationship: 7.3 ± 0.4
[2]; control -20.7 ± 0.6 mV, n = 5
  V0.5 of G-Vt relationship: -26.0 ± 0.8 mV
[2]; n = 5
  Block of peak Itail: 76 ± 3%
[3]
  Thallium flux via hERG relative to vehicle controls (reduced to): 10.7 ± 0.56%
  Rel. Pot., thallium flux: 1.0
[4]; 10 μM, control 8.1 ± 0.3, n = 6
  Slope factor k of G-Vt relationship: 9.6 ± 0.3
[4]; 10 μM, control -22.0 ± 0.5 mV, n = 6
  V0.5 of G-Vt relationship: -20.7 ± 0.5 mV
[4]; [9]
  Amplitude of fast component of onset of block: 0.325
  Amplitude of slow component of onset of block: 0.433
  τfast of onset of current block: 2.96 s
  τslow of onset of current block: 12.66 s
[4]; 10 μM, measured at -10 mV, oocytes, n = 6
  Peak outward hERG1 current, % of control: 19.0 ± 2.4 % of control
[4]; 10 μM, repetitive 1-s pulses to 0 mV, oocytes
  Time constant of onset of hERG1 channel block (τonset): 1.5 min
[4]; 10 μM, single long pulse to 0 mV after 4 min pulse-free incubation, 10 µM
  Unblocked current, % of control: 19% and 19.2%
[4]; 10 μM, tail currents at -70 mV, n = 6
  Inhibition of peak Itail: 75 ± 2%
[4]; at -70 mV in the presence of AZA1 (control 249 ± 8 ms), n = 6
  Tail current deactivation time constant, fast component: 205 ± 17 ms
[4]; at -70 mV in the presence of AZA1 (control 1003 ± 57 ms), n = 6
  Tail current deactivation time constant, slow component: 745 ± 44 ms
[4]; in the presence of AZA1 (control 0.80 ± 0.02)
  Relative amplitude of the slow component of deactivation: 0.72 ± 0.02
[5]; control 4.6 ± 0.7 mV
  V0.5 of G-Vt relationship: 6.4 ± 0.9 mV
[5]; control 16.3 ± 0.6
  Slope factor k of G-Vt relationship: 15.7 ± 0.7
[5]; test potential +40 mV
  Block of hEAG1 current: 15 ± 0.8%
[6]; control 7.8 ± 0.1, n = 5
  Slope factor k of G-Vt relationship: 7.3 ± 0.1
[6]; control -31.0 ± 0.2 mV, n = 5
  V0.5 of G-Vt relationship: -32.6 ± 0.3 mV
[6]; test potentials greater than -20 mV, n = 5
  Reduction of peak Itail: 7 ± 1%
[6]; test potentials negative to -20 mV
  Sensitivity of channel currents to toxin: insensitive
[7]
  hERG binding of [3H]dofetilide relative to vehicle controls (reduced to): 19.7 ± 1.4%
  Rel. Pot., channel binding: 1.0

## 22-demethyl-azaspiracid [AZA3]
[1]
  Maximum inhibition of hERG currents: 79.7 ± 1.6%
  Rel. Pot., patch clamp: 1.0
[3]
  Thallium flux via hERG relative to vehicle controls (reduced to): 16.6 ± 0.50%
  Rel. Pot., thallium flux: 0.7
[8]
  Cytotoxic potency relative to AZA1: 4.5 fold
[7]
  hERG binding of [3H]dofetilide relative to vehicle controls (reduced to): 29.3 ± 1.6%

## C=C(C[C@@]12C[C@@H](C)C[C@@H](O1)[C@H]1O[C@]3(C[C@H]1O2)NC[C@H](C)C[C@@H]3C)[C@H]1O[C@@](O)([C@@H](O)[C@@H]2C[C@H]3O[C@@]4(CC[C@]5(CC(C)=C[C@@H](/C=C/CCC(=O)O)O5)O4)[C@H](C)C[C@H]3O2)[C@H](C)C[C@@H]1C [AZA2, 8-methyl-azaspiracid]
[1]
  Maximum inhibition of hERG currents: 87.3 ± 0.95%
  Rel. Pot., patch clamp: 1.3
[3]
  Thallium flux via hERG relative to vehicle controls (reduced to): 9.6 ± 0.79%
  Rel. Pot., thallium flux: 0.8
[8]
  Cytotoxic potency relative to AZA1: 8.3 fold
[7]
  hERG binding of [3H]dofetilide relative to vehicle controls (reduced to): 22.3 ± 1.0%
  Rel. Pot., channel binding: 0.8

Reference: publication PMC3444677 (Chemical research in toxicology, 2012)
